System: MS2 coat protein
Experiment: apparent Kd, MS2 coat protein; higher = weaker binding; RNA-MaP array; FMN 200 µM where present
Procedure, shortened: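 On Illumina sequencing-chip clusters, designs were transcribed by stalled E. coli RNA polymerase and titrated with SNAP-549-labelled MS2 coat protein (0.7 or 1.5 nM, doubling to 3 µM), without and then with constant ligand, in 100 mM Tris-HCl pH 7.5, 80 mM KCl, 4 mM MgCl2, BSA, DTT, yeast tRNA and Tween-20. Apparent Kd is the median of filtered per-cluster curve fits to green signal normalised to red-channel RNA signal and control-cluster median Fmax.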

[1] = designed as: ON switch for flavin mononucleotide, no ligand
[2] = ligand present: flavin mononucleotide, designed as: ON switch for flavin mononucleotide
[3] = designed as: OFF switch for flavin mononucleotide, no ligand
[4] = ligand present: flavin mononucleotide, designed as: OFF switch for flavin mononucleotide

Sequence | apparent Kd [1] [nM] | apparent Kd [2] [nM] | apparent Kd [3] [nM] | apparent Kd [4] [nM]
GUCGGAAACGACAAAAGUAUGGAUCCAGAAGGCAUGAAACAUGAGGAUCACCCAUGUCUAAGACAUGAGGAUAUGGAUCCAUAC | 7.11 | 3.78 | – | –
AUCGGAAUGUAGAAGGGUGACAUGAGGAUCACCCAUGUACAAAUGCGUUUUUCGGUAAUUGAUCCACAGGAUAUACUGUCCGAG | 1080 | 794 | – | –
UUUUUGUCAGGAUAUGACUAGAUGCACGUUAGUGUAUUUACUUAGAAGGGACAUGAGGAUCACCCAUGUAUUCC | – | – | 30.7 | 26.7
UACCACGACAACGCGGUAUCACAUGAGGAUCACCCAUGUUCACAGGAUAUGCGAUAGCCAACGAAGCAGAAGGGUGAUUACUUA | 70.2 | 158 | – | –
GGGCCGUUGCAGAAGGCCGGCGGGCUUGGCGCCGGAGGAUAUGCAUGUGCACAUGAGGAUCACCCAUGUGCCAGCCCGGAGGGA | 6.56 | 5.9 | – | –
UCACGGGACUAAGGAUAUAUGUGUACCAUUUUCAUAGAAGGUAGAAUGUUUGAUCAUAAACUAAACAUGAGGAUCACCCAUGUU | – | – | 27 | 25.1
GUCAGCUCGUGAGGAUAUACAUGUGCUGGAAACAGCAUUAUAUUUUUCACAUGAGGAUCACCCAUGUAGAAGGCACGAGCUGAU | – | – | 16.3 | 27
ACAUGAGGAUCACCCAUGUUAAAUGAGGAUAUAUGACUGCACAUGAGGUUCACCCAUGUUCUACCGUAGAAGGUAUAAAUAAUU | 71.7 | 76.1 | – | –
AUAUGAUAGAUAGGAUAUACUAUGGUUUAAGAAGUAGAAGGAUCAAUUGGGAAAUGUACAUGAGGAUCACCCAUGUUAUAGGUU | 35.2 | 33.5 | – | –
UUACUCAUGUAAGGAUAUGCAGCCGAAACGGCUGCAGAAGGUACUAUAAUACAUGAGGAUCACCCAUGUCUUUUUAAUUUAGAC | 51.2 | 78 | – | –
AGGCUAUUAGGAUAUACAUGAGGAUCACCCAUGUCGAUCUACAGGCUACGGCACGGCAGUAGAAGGAAUGGCCG | – | – | 15.7 | 16.7
AUCUACCUAGGAUAUACAUGAGGAUCACCCAUGUACAGUUUCAUCUAGGGAUACUCACGUAGAAGGAGGUAGAU | – | – | 36.6 | 21.5
UACAAUCUAUCUGAGGAUAUCAUGCAUUACACAUGAGGAUCACCCAUGUGCAGGAAAACUGCAUAUGAGAAGGCAGAUAGAUUGU | 561 | 23.8 | – | –
UUCAGGGAUCAAGGAUAUCUAUAAACAUGCGGACAUGAGGAUCACCCAUGUUGAUUACCCAUGUGGGAGAAGGUGAACAUGAGG | 44.7 | 20.6 | – | –
UUUUAACAUGAGGAUCACCCAUGUGAGGAUAUCGAAAUUUAUAUUAAUAUUAAUAUUUCGAGAAGGCACAUUUU | – | – | 142 | 154
UGCUGGGAAUCAGGAUAUACGUGGUAUCCUGAGCACAUGAGGAUCACCCAUGUAGAAGGGAUUCCGCGGUGAGAUUCCGAAACA | – | – | 4.97 | 5.45
GUAGAGUAAGGAUAUGCUGAAUAGGAUAGAAUGGUUAGAAAGUAGAAGGUACAUGAGGAUCACCCAUGUAAUGU | – | – | 24.9 | 25.7
GGACGGAAAGUGAGGAUAUGCUCUACCUCGGUAGAGCAGAAGGCACAUGAGGAUCACCCAUGUGAUAACUGUUC | – | – | 19.1 | 93
CAAUUUAUAUCAGGAUAUACAAUACAAUUAUUAGUAGAAGGGAUUAAUACAUGAGGAUCACCCAUGUCAUGUGUCAUAAUAACC | – | – | 22.6 | 18.1
AAGAAGUGAGGAUAUACAUGAGGAUCACCCAUGUAAAGAAGAAGAGGAGAGAAUAAAGGUAGAAGGCACAAGAA | – | – | 45.8 | 46
GGGUAGGACAGAGGAUAUACGUGCUAGAGAUACUAGCAAAAUUUCCUCACAUGAGGAUCACCCAUGUAGAAGGCUGUCCUAUCG | – | – | 16.9 | 397
AAAAAACAUGAGGAUCACCCAUGUCUUCGGACGUGAGGAUAUGUACAGACUUCGGUCUGUACAGAAGGCACGUAAA | 51 | 23 | – | –
GAGCGAAAGCUCAAUGUCGAUAGCAGAAGGACGUGAAAACAUGAAAACACAUGAGGAUCACCCAUGUAGGAUAUGCUAUCGACU | – | – | 11.2 | 27.6
UUGGACGUCGUAGGAUAUGUAGGGUAUUCCUACAUGAGGAUCACCCAUGUUGACAUGGAAGAAGGACAGAAGGACGAUGUCCAU | 183 | 4.94 | – | –
GGGUACAUAGGAGGAUAUCAUGUAAAUACAUGAGGAUCACCCAUGUCGAUGGAGACAUCGGAGAUUGAGAAGGCCGAUGUACCG | 240 | 10.6 | – | –
GAAUUCGCAUGAGGAUAUGCACUCAUUUCAUGUGCAGAAGGUAUAACAUUAGACAUGAGGAUCACCCAUGUAUUGGUCAUUAAC | 13.7 | 12.1 | – | –
GUCAGCUCGUGAGGAUAUACAACACUGCUUCGGCAGUGUAUUAAGAUCACAUGAGGAUCACCCAUGUAGAAGGCACGAGCUUAU | – | – | 13.5 | 233

Source: the EternaBench riboswitch data
